Assay outcomes deposited in PubChem by several laboratories.
Diaphorase inh – counter-screen for diaphorase-based assays: diaphorase inhibitors and chemical oxidizers; diaphorase resazurin-to-resorufin fluorescence, NADH, 16 min; bacterial (C. kluyveri) enzyme, not human; AID 1217; inhibition, % at 20 µM; 190,000 tested, 0.69% active;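 active = primary screen inhibition at 20 µM above a set limit, cut at about 50% in these data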;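 also: plate controls were DMSO with full reaction for no effect and wells lacking NADH for full effect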
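Assay system: diaphorase enzyme from Clostridium kluyveri. Quantity: enzyme working solution with 0.14 U/mL diaphorase. Schedule: reaction incubation of 16 min at room temperature. Technique: resorufin fluorescence, excitation 544 nm, emission 590 nm. Controls: No-NADH positive control and DMSO neutral control.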
PfG6PD inh – PfG6PD (Plasmodium falciparum) enzyme inhibition | inhibition, % at 20 µM | PfGluPho enzyme, NADPH resazurin-diaphorase fluorescence | 350,000 tested, 0.78% active | AID 504690;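 active = inhibition reaching at least a set limit at 20 µM in the primary screen, cut at about 59% in these data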;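 also: 0% = DMSO wells with substrate and 100% = DMSO wells lacking glucose-6-phosphate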
G6PDH CS – counter-screen for G6PDH assay hits: L. mesenteroides G6PDH inhibition | AID 1020 | 200,000 tested, 0.12% active | inhibition, % at 5 µM | Purified L. mesenteroides G6PDH, diaphorase/resazurin coupled fluorescence, 45 min; in the data active = inhibition above about 50%
Tb hexokinase – blocks Trypanosoma brucei hexokinase 1 activity | recombinant TbHK1, G6PDH-coupled NADH A340 | inhibition, % at 10 µM | 220,000 tested, 0.11% active | AID 1430;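 active = inhibition of 50% or more in the single-dose primary screen; inactive = inhibition below 50%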
HKDC1 inhibitor – inhibitors of human hexokinase HKDC1. inhibition, % at 20 µM. Q2TB90. 340,000 tested, 0.16% active. recombinant HKDC1, G6PDH/diaphorase resazurin coupled fluorescence;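 active = inhibition above about 35% when tested at 20 µM, limit read from the data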;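 also: plate controls were DMSO wells with enzyme for no effect and DMSO wells lacking enzyme for full effect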
Target sequence (Q2TB90 whole entry, looked up): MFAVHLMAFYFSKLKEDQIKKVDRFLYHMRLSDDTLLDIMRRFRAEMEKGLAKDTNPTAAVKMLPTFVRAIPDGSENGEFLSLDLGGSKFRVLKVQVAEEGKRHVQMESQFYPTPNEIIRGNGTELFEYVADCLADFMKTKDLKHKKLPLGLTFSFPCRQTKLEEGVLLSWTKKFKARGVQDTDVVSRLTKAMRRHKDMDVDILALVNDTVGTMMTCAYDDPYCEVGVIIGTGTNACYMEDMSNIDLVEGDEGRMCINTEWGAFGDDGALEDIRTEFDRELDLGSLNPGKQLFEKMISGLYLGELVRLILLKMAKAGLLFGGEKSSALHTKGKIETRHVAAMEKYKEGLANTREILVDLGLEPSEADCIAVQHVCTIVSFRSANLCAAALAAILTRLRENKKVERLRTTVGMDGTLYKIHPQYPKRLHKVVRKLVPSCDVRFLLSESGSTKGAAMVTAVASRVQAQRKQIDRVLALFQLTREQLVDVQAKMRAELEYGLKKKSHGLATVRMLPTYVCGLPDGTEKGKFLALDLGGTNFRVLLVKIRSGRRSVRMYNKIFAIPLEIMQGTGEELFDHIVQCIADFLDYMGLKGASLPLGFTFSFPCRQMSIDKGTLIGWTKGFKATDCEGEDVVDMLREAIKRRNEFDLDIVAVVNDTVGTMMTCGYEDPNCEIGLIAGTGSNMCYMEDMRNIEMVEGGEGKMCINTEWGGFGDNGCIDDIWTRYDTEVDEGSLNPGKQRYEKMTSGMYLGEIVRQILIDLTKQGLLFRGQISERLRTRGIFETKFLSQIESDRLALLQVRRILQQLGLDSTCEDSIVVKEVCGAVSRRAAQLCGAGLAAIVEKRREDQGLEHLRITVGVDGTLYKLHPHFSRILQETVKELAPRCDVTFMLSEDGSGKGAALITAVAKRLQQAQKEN
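Test system: recombinant HKDC1 (HK5) hexokinase enzyme, produced in-house / Doses: 20 µM test compound, 1% DMSO / Timing: 90 min, room temperature / Detection: G6PDH/diaphorase-coupled fluorescence, 1 mM NADP, 100 µM resazurin, 525/613 nm / Control set: DMSO wells with and without enzyme mix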
PfG6PD confirm – PfG6PD inhibition, single-dose confirmed. shares compounds with PfG6PD inh. recombinant PfGluPho, NADPH-diaphorase-resazurin fluorescence. inhibition, % at 20 µM. 2,400 tested, 34% active. AID 504753;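 active = inhibition of at least 50% at 20 µM in any single replicate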;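 also: 0% = DMSO with substrate and 100% = DMSO lacking glucose-6-phosphate substrate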
Diaph ctr 10uM – inhibits diaphorase or oxidizes, flagging false PfG6PD hits | shares compounds with PfG6PD inh | 820 tested, 39% active | inhibition, % at 20 µM | diaphorase-coupled resazurin reduction, fluorescence, NADPH 10 uM | AID 504862;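 active = average inhibition reaching 50% or more with the compound at 20 µM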;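 also: resorufin red fluorescence formed as diaphorase reduces resazurin using NADPH; 0% = DMSO with enzyme and 100% = DMSO without enzyme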
Diaphorase 30uM – counter-screen for P. falciparum G6PD inhibitors: diaphorase inhibitors, oxidizers. 820 tested, 29% active. shares compounds with PfG6PD inh. inhibition, % at 20 µM. Diaphorase/resazurin coupled assay, resorufin fluorescence, 30 uM NADPH;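 active = inhibition averaging 50% or more, tested at 20 µM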;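 also: 0% = DMSO with enzyme and 100% = DMSO wells lacking diaphorase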
Active calls of the source: *; . = no result given. This is a sample that favours compounds with a hit; in the whole collection about 1.2% have one here.

SMILES	Diaphorase inh	PfG6PD inh	G6PDH CS	Tb hexokinase	HKDC1 inhibitor	PfG6PD confirm	others
COc1ccc(NC(C)C(=O)N/N=C/c2cc(Br)ccc2OC)cc1 (stereo not drawn)	19.2	85.8*	9.6	-15.7	-1.4	62.4*	Diaph ctr 10uM=47.1;Diaphorase 30uM=40.7
O=C1CCc2cc(S(=O)(=O)NCc3ccc(F)cc3)cc3c2N1CCC3	.	-9.7	.	.	2.2	.
COc1ccc(C(=O)ON=C2C=C(C)C(=O)C(C)=C2)cc1	-0.1	76.3*	8.0	2.8	-1.6	52.3*	Diaph ctr 10uM=12.6;Diaphorase 30uM=15.3
COc1ccc(Cl)cc1NC(=O)C/C(C)=N/NC(=O)c1ccccc1[N+](=O)[O-]	.	-12.6	.	.	-6.2	.
Cc1ccc(NC(=O)c2cc(N3C(=O)C=CC3=O)ccc2N2CCOCC2)cc1	2.0	80.0*	9.4	-3.0	-8.3	96.2*	Diaph ctr 10uM=5.0;Diaphorase 30uM=-16.4
CNC(=O)C(=O)NCCCN1CCOCC1	6.8	-1.4	2.0	1.6	2.0	.
O=C(Nc1ccc(N2CCOCC2)c(S(=O)(=O)Nc2ccc(Cl)cc2)c1)c1cnccn1	.	73.4*	.	-14.7	-7.0	18.4
COCC(C)NC(=O)CSc1nc2cc(S(=O)(=O)N3CCCCC3)ccc2o1 (stereo not drawn)	.	-9.3	.	.	0.9	.
C[C@H](NC(N)=O)C(=O)Nc1ccc(N2CCOCC2)c(S(=O)(=O)Nc2ccc(Cl)cc2)c1	.	76.2*	.	.	-12.7	58.5*	Diaph ctr 10uM=2.3;Diaphorase 30uM=-16.4
CC(C)c1ccc(N(CC(=O)NCc2ccco2)C(=O)CCC(=O)Nc2nccs2)cc1	.	6.5	.	.	-1.6	.
O=C(Nc1cccnc1)c1ccc(N2CCOCC2)c([N+](=O)[O-])c1	.	13.2	.	.	-5.9	.
CS(=O)(=O)n1nc(-c2ccc(Cl)cc2)nc1N	7.1	6.0	16.4	1.6	-6.6	.
CC(C)(C)OC(=O)N1CCC(C(=O)Nc2cccc(C(=O)NCCCCc3ccccc3)c2)CC1	.	0.1	.	.	-7.0	.
CCCc1nnc(NC(=O)CCC(=O)N2CCN(Cc3ccc(Cl)cc3)CC2)s1	.	9.0	.	.	-8.6	.
CC(C)C1=CC(=NS(=O)(=O)c2cccc([N+](=O)[O-])c2)C=C(C(C)C)C1=O	25.4	78.3*	37.0	1.3	16.7	-0.5
COc1cc(F)c(C2=CC(=O)C[C@H](c3ccc(Cl)cc3)C2)cc1F	.	-0.4	.	.	1.9	.
c1ccc(Cc2nn3c(COc4ccccc4)nnc3s2)cc1	11.9	62.5*	-16.4	-5.3	-19.8	24.1
O=[N+]([O-])c1cc(Cl)ccc1Sc1ccccn1	.	51.0	.	-9.0	0.3	.
CCOC(=O)Cc1cc(=O)n2[nH]c(C(C)(C)C)cc2n1	.	77.9*	.	-9.5	-0.8	75.5*	Diaph ctr 10uM=64.1*;Diaphorase 30uM=45.9
COc1cccc(CN(C)C(=O)c2ccc(Oc3ccccc3)cc2)c1OC	.	-11.6	.	.	7.6	.
Cc1ccc(-c2cc(C(=O)N3CCN(c4ncccn4)CC3)c3cc(Br)ccc3n2)o1	18.8	61.6*	7.7	-5.0	2.5	-10.8
CC(Nc1cc(N2CCN(S(C)(=O)=O)CC2)ccc1[N+](=O)[O-])c1ccccc1 (stereo not drawn)	14.6	59.7*	-18.4	0.0	1.2	24.7
CCc1ccc(NC(=O)c2c(Cl)nc(C)c(Cl)c2C)cc1	13.1	84.2*	-4.5	-3.7	-7.9	46.5
O=[N+]([O-])c1cc(Cl)ccc1Sc1cccc2cccnc12	17.4	128.9*	-4.0	-3.1	-0.1	89.7*	Diaph ctr 10uM=88.3*;Diaphorase 30uM=82.1*
O=C(OCc1cn([C@H]2CN(C(=O)C3CCCCC3)[C@@H](c3ccccc3)C[C@@H]2O)nn1)c1ccccc1	.	2.5	.	.	.	.
SMILES	Diaphorase inh	PfG6PD inh	G6PDH CS	Tb hexokinase	HKDC1 inhibitor	PfG6PD confirm	others
COc1ccc(OC)c(/C=N/NC(=O)CCCC(=O)Nc2cccc(Br)c2)c1	3.9	75.3*	6.7	-5.5	6.4	36.4
Cc1ccc2nc(-c3ccc(SCC(=O)N4CCc5ccccc54)nc3)[nH]c2c1	5.7	59.0	6.6	-23.0	-0.4	12.0
N#CC1=C2SCC(O)(c3ccccc3)N2C(=O)CC1c1ccccc1F (stereo not drawn)	19.6	10.6	17.0	-12.6	9.9	.
CCc1c(C)sc(NC(=O)c2ccoc2C)c1C(N)=O	.	94.3*	.	.	-17.3	43.8
COc1ccc(OCCSc2ncc(CO)n2C)cc1	.	6.7	.	.	-6.7	.
CC(=C/c1ccccc1)/C=N/n1c(-c2ccco2)n[nH]c1=S	42.2	11.3	-4.8	-0.9	8.3	.
C[C@H](NC(=O)c1cc2c(cn1)[nH]c1ccccc12)C(=O)O	.	97.7*	.	.	-15.5	62.2*	Diaph ctr 10uM=-4.0;Diaphorase 30uM=-11.1
O=C(O)c1ccccc1C(=O)Nc1nccs1	4.1	-0.7	0.4	0.1	2.5	.
S=c1nc[nH]c2c1ncn2-c1ccc(Cl)cc1	.	66.3*	.	.	-5.4	23.9
CC(C)CN(C(=O)COC(=O)CCSc1ccc(Cl)cc1)c1c(N)n(Cc2ccccc2)c(=O)[nH]c1=O	.	-7.8	.	.	.	.
Cc1ccc(-c2ccc(/C=N/N=C3/NC(=O)C(CC(=O)O)S3)o2)c([N+](=O)[O-])c1 (stereo not drawn)	28.3	-16.9	-1.2	-54.4	9.9	.
CCCn1nnnc1NCc1ccc(N(CC)CC)cc1	.	-6.6	.	.	-7.8	.
COc1cc(SSc2cc(OC)cc([N+](=O)[O-])c2N)c(N)c([N+](=O)[O-])c1	.	111.7*	.	13.9	2.4	99.9*	Diaph ctr 10uM=-26.9;Diaphorase 30uM=-20.0
Cc1ccc(NC(=O)/C(=C\c2ccc([N+](=O)[O-])cc2)NC(=O)c2ccccc2)cc1	-5.2	-18.1	9.2	-21.8	-3.3	.
CCOC(=O)/C(=C\c1ccccc1)C(=O)c1cc(C(C)=O)c(Nc2ccccc2)s1	24.2	-0.5	-0.5	-20.3	19.9	.
C=C(C)Cn1c(C)cc(C)c(S(=O)(=O)c2ccc(C)cc2)c1=O	17.4	15.8	7.1	1.9	1.3	.
S=C(NCc1ccccc1)NCc1ccco1	.	17.7	.	.	-0.4	.
O=[N+]([O-])c1ccc(Cl)c(S(=O)(=O)Nc2cccc(S(=O)(=O)NC3=NCCC3)c2)c1	.	66.7*	.	.	13.1	41.7
O=C(CSCc1ccc(Cl)cc1)N/N=C/c1ccco1	11.4	59.6*	5.6	-2.6	-3.3	25.1
CC1=C(C(=O)OCc2ccccc2)C(c2ccc(C)cc2)NC(=O)N1 (stereo not drawn)	.	-0.8	.	.	.	.
CC[n+]1c(/C=C/N(C)c2ccccc2)oc2ccc(Cl)cc21	24.8	29.1	0.7	-48.0	-18.8	.
CCCCn1c(N)c(N(C)C(=O)c2ccccc2Oc2ccccc2)c(=O)[nH]c1=O	.	-1.2	.	.	-0.9	.
Cc1ccc2nc(-c3ccccc3)cn2c1	10.8	79.0*	0.9	27.5	2.4	39.6
O=[N+]([O-])c1ccc(Cl)c(/C=N/n2c(-c3cccnc3)n[nH]c2=S)c1	22.4	.	-1.3	-8.4	.	.
CC(C)(C)c1ccc(C(=O)c2cn[nH]c2-c2ccccc2O)cc1	.	0.9	.	.	0.6	.
